Tests used:
[1] = test system: Human immunodeficiency virus 1; assay: Ratio of EC50 for HIV1 harboring reverse transcriptase K103N mutant to EC50 for wild type HIV1 NL4.3; assay type: functional
Outline: (§1)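 Fold change is the EC50 against the named mutant strain divided by the EC50 against wild-type HIV-1 NL4-3. […] Means of 2–3 independent experiments in triplicate.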

[2] = test system: Human immunodeficiency virus 1; assay: Ratio of EC50 for HIV1 harboring reverse transcriptase Y188L mutant to EC50 for wild type HIV1 NL4.3; assay type: functional; outline: as §1
[3] = test system: Human immunodeficiency virus 1; assay: Antiviral activity against HIV1 harboring reverse transcriptase K103N mutant infected in human MT4 cells assessed as inhibition of virus-induced cell death measured after 5 days of infection by MTT method; assay type: functional, organism-based; conditions: Human immunodeficiency virus 1, MT4, 120 h
Outline: (§2)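 MT-4 cells infected with the named NNRTI-resistant HIV-1 RT mutant strain, in the presence of a range of compound concentrations. Viable cells counted at day 5 post-infection by tetrazolium (MTT) colorimetry. […] Mean of 2–3 independent experiments, each in triplicate.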

[4] = test system: Human immunodeficiency virus 1; assay: Antiviral activity against HIV1 harboring reverse transcriptase K103N/Y181C double mutant infected in human MT4 cells assessed as inhibition of virus-induced cell death measured after 5 days of infection by MTT method; assay type: functional, organism-based; conditions: Human immunodeficiency virus 1, MT4, 120 h; outline: as §2
[5] = test system: Human immunodeficiency virus 1; assay: Antiviral activity against HIV1 harboring reverse transcriptase Y181C mutant infected in human MT4 cells assessed as inhibition of virus-induced cell death measured after 5 days of infection by MTT method; assay type: functional, organism-based; conditions: Human immunodeficiency virus 1, MT4, 120 h; outline: as §2
[6] = test system: Human immunodeficiency virus 1; assay: Antiviral activity against HIV1 NL4.3 infected in human MT4 cells assessed as inhibition of virus-induced cell death measured after 5 days of infection by MTT method; assay type: functional, organism-based; conditions: Human immunodeficiency virus 1, NL4.3, MT4, 120 h
Outline: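 Lymphoid MT-4 cells (NIH AIDS Reagent Program) infected with HIV-1 NL4-3 in the presence of varying compound concentrations. On day 5 post-infection, viable cells were counted by MTT tetrazolium colorimetry. EC₅₀ = concentration inhibiting virus-induced cell death by 50%. Means of two to three independent experiments, each in triplicate.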

[7] = test system: Human immunodeficiency virus 1; assay: Antiviral activity against HIV1 harboring reverse transcriptase Y188L mutant infected in human MT4 cells assessed as inhibition of virus-induced cell death measured after 5 days of infection by MTT method; assay type: functional, organism-based; conditions: Human immunodeficiency virus 1, MT4, 120 h; outline: as §2
[8] = test system: Human immunodeficiency virus 1; assay: Ratio of EC50 for HIV1 harboring reverse transcriptase Y181C mutant to EC50 for wild type HIV1 NL4.3; assay type: functional; outline: as §1
[9] = Selectivity index, ratio of CC50 for human MT4 cells to EC50 for HIV1 NL4.3 infected in human MT4 cells; assay type: toxicity, cell-based; conditions: read-out: Ratio CC50/EC50
Outline: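 Ratio CC₅₀/EC₅₀. CC₅₀ is from mock-infected MT-4 cells and EC₅₀ from HIV-1 NL4-3-infected MT-4 cells, both read by MTT at day 5 post-infection.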

[10] = Cytotoxicity against human MT4 cells assessed as cell viability by MTT assay; assay type: cell-based
Outline: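 Mock-infected MT-4 cells exposed to a range of compound concentrations. Viable cells measured by MTT colorimetry at day 5. CC₅₀ = concentration causing 50% death of non-infected cells. Means of two to three independent experiments, each in triplicate.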

[11] = biological target: Human immunodeficiency virus type 1 reverse transcriptase (Human immunodeficiency virus 1, UniProt Q72547, K103N); assay: Inhibition of HIV1 wild-type reverse transcriptase K103N mutant using [3H]dTTP by scintillation counting
[12] = test system: Human immunodeficiency virus 1; assay: Ratio of EC50 for HIV1 harboring reverse transcriptase K103N/Y181C double mutant to EC50 for wild type HIV1 NL4.3; assay type: functional; outline: as §1
[13] = biological target: T1, Human immunodeficiency virus type 1 reverse transcriptase (Human immunodeficiency virus 1, UniProt Q72547); assay: Inhibition of HIV1 wild-type reverse transcriptase Y181I/Y181C mutant using [3H]dTTP by scintillation counting
[14] = biological target: T1, Human immunodeficiency virus type 1 reverse transcriptase; assay: Inhibition of HIV1 wild-type reverse transcriptase using [3H]dTTP by scintillation counting
[15] = test system: Human immunodeficiency virus 1; assay: Antiviral activity against HIV1 3B infected in human CEM cells assessed as protection of cells monitored by giant cell formation by microscopy; assay type: functional, organism-based; conditions: Human immunodeficiency virus 1, 3B, CCRF-CEM
Outline: (§3)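 Human CEM cultures (~3 × 10⁵ cells/mL) infected with ~100 CCID₅₀ per mL of HIV-1 IIIB or HIV-2 ROD, seeded with serial compound dilutions. Incubated 4 days at 37 °C; syncytium (giant cell) formation scored by microscopy. EC₅₀ = concentration protecting cells from viral cytopathicity by 50%. Means of two to three independent experiments, each in triplicate.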

[16] = test system: Human immunodeficiency virus 2; assay: Antiviral activity against HIV-2 ROD infected in human CEM cells assessed as protection of cells monitored by giant cell formation by microscopy; assay type: functional, organism-based; conditions: Human immunodeficiency virus 2, ISOLATE ROD, CCRF-CEM; outline: as §3
[17] = biological target: Human immunodeficiency virus type 1 reverse transcriptase (Human immunodeficiency virus 1, UniProt Q72547, L100I); assay: Inhibition of HIV1 wild-type reverse transcriptase L100I mutant using [3H]dTTP by scintillation counting
Outline: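 RNA-dependent DNA polymerase activity of recombinant RT (2–4 nM) on poly(rA)/oligo(dT) 10:1 with [3H]dTTP (1 Ci/mmol). Incubation at 37 °C. Acid-insoluble radioactivity collected on GF/C filters after 5% cold TCA, counted by scintillation.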

[18] = test system: Human immunodeficiency virus 1; assay: Antiviral activity against HIV1 harboring reverse transcriptase […] mutant infected in human MT4 cells assessed as inhibition of virus-induced cell death measured after 5 days of infection by MTT method; assay type: functional, organism-based; conditions: Human immunodeficiency virus 1, MT4, 120 h; outline: as §2

Row | SMILES | Ratio EC50 [1] | Ratio EC50 [2] | EC50 [3] | EC50 [4] | EC50 [5] | EC50 [6] | EC50 [7] | Ratio EC50 [8] | selectivity ratio [9] | CC50 [10] | IC50 [11] | Ratio EC50 [12] | IC50 [13] | IC50 [14] | EC50 [15] | EC50 [16] | IC50 [17] | EC50 [18]
1 | Cc1cn([C@H]2C[C@H](N=[N+]=[N-])[C@@H](CO)O2)c(=O)[nH]c1=O [ZIDOVUDINE] | 4.3 | 8.9 | 16 nM | 0.016 µM | 6 nM | 3.7 nM | 0.033 µM | 1.6 | > 8270 | > 30.6 µM | – | – | – | – | – | – | – | –
2 | COc1ccc(CNC(=O)c2[nH]c3ccc(Cl)cc3c2S(=O)(=O)c2cc(C)cc(C)c2)cc1 | 100 | >186557 | 21 nM | > 39.2 µM | 21 nM | 0.21 nM | > 39.2 µM | 100 | 190000 | 39.9 µM | > 20 µM | >186557 | > 20 µM | 3.7 nM | – | – | – | –
3 | Cc1ccc(CNC(=O)c2[nH]c3ccc(Cl)cc3c2S(=O)(=O)c2cc(C)cc(C)c2)cc1 | 183 | >10105 | 385 nM | > 21.2 µM | 215 nM | 2.1 nM | > 21.2 µM | 103 | 10100 | 21.2 µM | > 20 µM | >10105 | > 20 µM | 50 nM | – | – | – | –
4 | Cc1cc(C)cc(S(=O)(=O)c2c(C(=O)NCC(C)c3ccccc3)[nH]c3ccc(Cl)cc23)c1 (racemic) | 138 | >94938 | 29 nM | > 19.9 µM | 291 nM | 0.21 nM | > 19.9 µM | 1386 | 94900 | 19.9 µM | – | >94938 | – | – | – | – | – | –
5 | Cc1ccc(CCNC(=O)c2[nH]c3ccc(Cl)cc3c2S(=O)(=O)c2cc(C)cc(C)c2)cc1 | 2183 | – | > 50000 nM | > 51.9 µM | 1800 nM | 22.9 nM | – | 79 | > 2270 | > 52 µM | > 20 µM | >2268 | > 20 µM | 2000 nM | 33 nM | > 50 µM | 16.2 µM | –
6 | Cc1cc(C)cc(S(=O)(=O)c2c(C(=O)NCc3ccc([N+](=O)[O-])cc3)[nH]c3ccc(Cl)cc23)c1 | 60 | >25103 | 120 nM | > 50.2 µM | 70 nM | 2 nM | > 50.2 µM | 35 | > 25100 | > 50.2 µM | 0.218 µM | >25103 | > 20 µM | 50 nM | – | – | – | –
7 | Cc1cc(C)cc(S(=O)(=O)c2c(C(=O)NCc3ccc(Cl)cc3)[nH]c3ccc(Cl)cc23)c1 | 13 | >6255 | 103 nM | > 51.3 µM | 451 nM | 8.2 nM | > 51.3 µM | 55 | > 6260 | > 51.3 µM | 7.5 µM | >6255 | > 20 µM | 57 nM | – | – | – | –
8 | Cc1cc(C)cc(S(=O)(=O)c2c(C(=O)NCc3ccc(N(C)C)cc3)[nH]c3ccc(Cl)cc23)c1 | 27 | >3332 | 322 nM | > 40.3 µM | 1030 nM | 12.1 nM | > 40.3 µM | 85 | 3360 | 40.7 µM | – | >3332 | – | – | – | – | – | –
9 | Cc1ccnc2c1NC(=O)c1cccnc1N2C1CC1 [NEVIRAPINE] | – | – | > 3760 nM | > 3.76 µM | > 3760 nM | 112 nM | > 3.76 µM | – | – | > 18.8 µM | – | – | – | – | – | > 10 µM | – | 60 nM
10 | O=C1Nc2ccc(Cl)cc2[C@@](C#CC2CC2)(C(F)(F)F)O1 [EFAVIRENZ] | – | – | 130 nM | > 0.317 µM | 160 nM | 15.9 nM | 0.76 µM | – | – | > 15.8 µM | – | – | – | – | – | > 10 µM | – | 22 nM

Reference: ChEMBL document CHEMBL3259792 (Eur J Med Chem, 2014)
